Data set [1] has as its target Ephrin type-B receptor 3 (Homo sapiens) (UniProt P54753). The experiment in a line: Inhibition of recombinant human N-terminal His6-tagged EPHB3 (561 to 998 residues) expressed in Escherichia coli assessed as remaining activity at 1 uM using Poly(Glu, Tyr) as substrate incubated for 30 mins in presence of [gamma-33P]ATP by filter binding method relative to control. In outline: (§1)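 Panel assays were run for 30 min at 21 °C, within the linear range for time and enzyme. […] Results are percent activity remaining relative to compound-free control, averaged from triplicate ± S.D.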

Data set [2] addresses T1, mTORC2 (Homo sapiens) (UniProt P42345+Q6R327+Q9BVC4+Q9BPZ7). To be noted: HEK293, dose 30-1000 nM, time 30.0 min.
Data set [3] has as its target cAMP-dependent protein kinase catalytic subunit alpha (Homo sapiens) (UniProt P17612). The experiment in a line: Inhibition of recombinant human N-terminal GST-tagged PKAalpha (2 to 351 residues) expressed in Escherichia coli assessed as remaining activity at 10 uM using Kemptide as substrate incubated for 30 mins in presence of [gamma-33P]ATP by filter binding method relative to control. An outline of the steps:
as §1

Data set [4] has as its target Tyrosine-protein kinase BTK (Homo sapiens) (UniProt Q06187). The experiment in a line: Inhibition of recombinant human N-terminal His6-tagged BTK (2 to 659 residues) expressed in baculovirus infected Sf21 cells assessed as remaining activity at 1 uM using KVEKIGEGTYGVVYK as substrate incubated for 30 mins in presence of [gamma-33P]ATP by filter binding method relative to control. An outline of the steps:
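Incubation was 30 min at room temperature (21 °C) under conditions linear with time and enzyme amount. Activity is reported as percent of control lacking compound, triplicate mean ± S.D.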

For data set [5], the target named is Mitogen-activated protein kinase 13 (Homo sapiens) (UniProt O15264). Briefly: Inhibition of recombinant human GST-tagged P38delta (1 to 365 residues) expressed in Escherichia coli assessed as remaining activity at 10 uM using MBP as substrate incubated for 30 mins in presence of [gamma-33P]ATP by filter binding method relative to control. In outline: (§2)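 Kinase panel run robotically at 21 °C for 30 min, linear in time and enzyme. […] Compound tested at 1 or 10 µM. Activity given as percentage of incubations without compound, mean of triplicates ± S.D.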
Sequence of Mitogen-activated protein kinase 13 (Homo sapiens) (O15264 whole entry, the tested form may be a part): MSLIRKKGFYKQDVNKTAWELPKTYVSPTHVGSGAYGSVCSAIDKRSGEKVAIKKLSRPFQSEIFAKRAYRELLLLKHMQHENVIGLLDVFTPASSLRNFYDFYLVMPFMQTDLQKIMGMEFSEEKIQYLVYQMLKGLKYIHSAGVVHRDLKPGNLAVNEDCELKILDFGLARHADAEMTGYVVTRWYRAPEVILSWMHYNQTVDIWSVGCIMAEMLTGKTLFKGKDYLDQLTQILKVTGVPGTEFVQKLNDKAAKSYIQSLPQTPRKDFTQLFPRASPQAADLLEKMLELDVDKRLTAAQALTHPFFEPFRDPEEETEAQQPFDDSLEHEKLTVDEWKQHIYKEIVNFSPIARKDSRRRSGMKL

The subject of the next data set is MEF. Briefly: Growth inhibition of MEF cells assessed reduction in cell viability at 3 uM incubated for 1 to 3 days by crystal violet staining based assay. Type of data set: toxicity. To be noted: mouse, time 1-3 day. In outline:
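MEFs seeded at 20000 cells per 1.91 cm2 well, grown overnight in 10% foetal bovine serum, then cultured 1, 2 or 3 days with 3 μM inhibitor, 100 nM rapamycin or DMSO. Medium changed every 24 h with freshly dissolved inhibitors. Cells fixed in 4% paraformaldehyde, stained with 0.1% Crystal Violet, dye extracted in 10% acetic acid, A590 read. Quadruplicate wells, expressed as % of DMSO control.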

In data set [6] the target is T2, mTORC1 (Homo sapiens) (UniProt P42345+Q8N122+Q9BVC4). To be noted: HEK293, dose 30.0 nM, time 30.0 min.
The target of data set [7] is T1, mTORC2 (Homo sapiens). To be noted: HEK293, dose 30-1000 nM, time 30.0 min. This is another data set of the same source.
Data set [8] deals with Phosphatidylinositol 3-kinase catalytic subunit type 3 (Homo sapiens) (UniProt Q8NEB9). The experiment in a line: Inhibition of VPS34 (unknown origin) assessed as remaining activity at 1 uM using phosphatidylinositol as substrate incubated for 60 mins in presence of ATP relative to control.
Sequence of Phosphatidylinositol 3-kinase catalytic subunit type 3 (Homo sapiens) (Q8NEB9 whole entry, the tested form may be a part): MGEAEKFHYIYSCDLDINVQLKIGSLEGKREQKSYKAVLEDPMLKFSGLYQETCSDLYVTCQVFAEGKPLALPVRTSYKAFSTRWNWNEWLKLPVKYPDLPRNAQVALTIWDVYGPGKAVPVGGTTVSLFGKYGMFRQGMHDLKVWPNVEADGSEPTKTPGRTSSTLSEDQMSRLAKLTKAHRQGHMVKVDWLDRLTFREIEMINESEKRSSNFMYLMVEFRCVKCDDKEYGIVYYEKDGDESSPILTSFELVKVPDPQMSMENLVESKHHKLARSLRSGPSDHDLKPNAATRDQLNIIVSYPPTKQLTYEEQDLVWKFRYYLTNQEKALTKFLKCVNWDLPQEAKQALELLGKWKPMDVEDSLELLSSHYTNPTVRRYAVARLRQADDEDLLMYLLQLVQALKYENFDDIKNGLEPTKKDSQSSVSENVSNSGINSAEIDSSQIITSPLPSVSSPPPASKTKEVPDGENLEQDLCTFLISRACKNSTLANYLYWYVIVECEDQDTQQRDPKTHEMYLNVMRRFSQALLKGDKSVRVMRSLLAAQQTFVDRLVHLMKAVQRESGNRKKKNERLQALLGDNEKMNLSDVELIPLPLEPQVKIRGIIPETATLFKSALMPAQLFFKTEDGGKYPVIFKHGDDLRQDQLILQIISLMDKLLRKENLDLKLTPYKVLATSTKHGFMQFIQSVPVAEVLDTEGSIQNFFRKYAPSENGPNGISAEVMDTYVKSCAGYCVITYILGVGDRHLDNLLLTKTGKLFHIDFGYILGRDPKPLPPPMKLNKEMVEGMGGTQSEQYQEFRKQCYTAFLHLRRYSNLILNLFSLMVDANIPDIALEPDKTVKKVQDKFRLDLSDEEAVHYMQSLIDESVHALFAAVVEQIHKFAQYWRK
For data set [9], the target named is Serine/threonine-protein kinase PAK 5 (Homo sapiens) (UniProt Q9P286). Briefly: Inhibition of recombinant human N-terminal GST-tagged PAK5 (2 to 719 residues) expressed in Escherichia coli assessed as remaining activity at 10 uM using RRRLSFAEPG as substrate incubated for 30 mins in presence of [gamma-33P]ATP by filter binding method relative to control. An outline of the steps: as §1
Sequence of Serine/threonine-protein kinase PAK 5 (Homo sapiens) (Q9P286 whole entry, looked up, the tested form may be a part): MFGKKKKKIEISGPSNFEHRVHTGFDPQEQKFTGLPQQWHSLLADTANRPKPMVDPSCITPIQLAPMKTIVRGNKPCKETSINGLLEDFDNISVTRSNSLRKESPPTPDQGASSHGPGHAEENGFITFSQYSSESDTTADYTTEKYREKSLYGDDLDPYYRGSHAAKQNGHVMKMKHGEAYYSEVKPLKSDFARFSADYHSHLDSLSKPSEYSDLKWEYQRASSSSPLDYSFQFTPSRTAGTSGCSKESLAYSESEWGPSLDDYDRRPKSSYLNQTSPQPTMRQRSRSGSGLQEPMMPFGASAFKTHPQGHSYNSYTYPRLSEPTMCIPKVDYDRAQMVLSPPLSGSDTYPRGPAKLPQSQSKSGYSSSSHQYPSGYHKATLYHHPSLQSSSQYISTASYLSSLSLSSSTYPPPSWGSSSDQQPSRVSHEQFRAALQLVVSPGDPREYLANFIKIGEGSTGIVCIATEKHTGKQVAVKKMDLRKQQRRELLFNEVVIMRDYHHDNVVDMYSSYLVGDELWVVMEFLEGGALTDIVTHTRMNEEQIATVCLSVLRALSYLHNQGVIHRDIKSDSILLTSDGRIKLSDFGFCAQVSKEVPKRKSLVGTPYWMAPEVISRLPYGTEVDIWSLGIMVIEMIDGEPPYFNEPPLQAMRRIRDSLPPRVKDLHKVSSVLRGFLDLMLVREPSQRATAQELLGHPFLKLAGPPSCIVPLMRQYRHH

Data set [10] concerns the target T1, mTORC2 (Homo sapiens). To be noted: HEK293, dose 30-1000 nM, time 30.0 min. The source holds these as a separate data set.
Data set [11] addresses T2, mTORC1 (Homo sapiens). To be noted: HEK293, dose 30-1000 nM, time 30.0 min.
In data set [12] the target is Sphingosine kinase 2 (Homo sapiens) (UniProt Q9NRA0). Briefly: Inhibition of SPHK2 (unknown origin) assessed as remaining activity at 1 uM using sphingosine as substrate incubated for 30 mins in presence of ATP relative to control. An outline of the steps:
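SPHK2 reaction: 10 μM sphingosine, 1 μM ATP, 50 mM Tris/HCl pH 7.5, 200 mM KCl, 5 mM MgCl2, 1 mM EGTA, 1 mM DTT, 30 min at room temperature. Kinase-Glo Plus luminescence read-out. Percentage of control activity, triplicate.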

Data set [13] addresses Casein kinase II subunit alpha (Homo sapiens) (UniProt P68400). The experiment in a line: Inhibition of recombinant human N-terminal His6-tagged CK2alpha1 (2 to 391 residues) expressed in Escherichia coli assessed as remaining activity at 1 uM using RRRDDDSDDD as substrate incubated for 30 mins in presence of [gamma-33P]ATP by filter binding method relative to control. In outline:
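Radiometric panel assay run robotically at 21 °C for 30 min, linear in time and enzyme. […] Activity is expressed as percentage of the compound-omitted control, averaged from triplicates ± S.D.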

In data set [14] the target is Homeodomain-interacting protein kinase 2 (Homo sapiens) (UniProt Q9H2X6). Briefly: Inhibition of recombinant human N-terminal GST-tagged HIPK2 (165 to 564 residues) expressed in Escherichia coli assessed as remaining activity at 10 uM using MBP as substrate incubated for 30 mins in presence of [gamma-33P]ATP by filter binding method relative to control. In outline:
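Radiometric kinase panel run robotically at room temperature (21 °C) for 30 min, linear in time and enzyme. […] Activity is expressed as percent of control without compound, from triplicate determinations ± S.D.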

In data set [15] the target is MAP kinase-interacting serine/threonine-protein kinase 2 (Homo sapiens) (UniProt Q9HBH9). The experiment in a line: Inhibition of recombinant human N-terminal GST/C-terminal His6-tagged MNK2alpha (2 to 465 residues) expressed in Escherichia coli assessed as remaining activity at 1 uM using eIF4E as substrate incubated for 30 mins in presence of [gamma-33P]ATP by filter binding method relative to control.
Sequence of MAP kinase-interacting serine/threonine-protein kinase 2 (Homo sapiens) (Q9HBH9 whole entry, looked up, the tested form may be a part): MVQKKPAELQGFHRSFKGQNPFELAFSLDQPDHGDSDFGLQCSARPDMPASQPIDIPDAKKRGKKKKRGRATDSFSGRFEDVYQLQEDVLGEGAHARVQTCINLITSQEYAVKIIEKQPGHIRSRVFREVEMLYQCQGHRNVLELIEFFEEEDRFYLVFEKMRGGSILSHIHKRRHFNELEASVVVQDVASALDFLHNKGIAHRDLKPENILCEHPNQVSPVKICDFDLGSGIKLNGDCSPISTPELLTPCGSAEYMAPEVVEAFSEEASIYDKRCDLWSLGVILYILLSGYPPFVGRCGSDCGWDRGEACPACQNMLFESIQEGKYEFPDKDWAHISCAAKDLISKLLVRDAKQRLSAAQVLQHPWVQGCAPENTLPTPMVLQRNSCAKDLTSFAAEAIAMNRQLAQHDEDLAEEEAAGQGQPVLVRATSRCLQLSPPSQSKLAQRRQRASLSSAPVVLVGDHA

Data set [16] addresses Dual specificity mitogen-activated protein kinase kinase 1 (Homo sapiens) (UniProt Q02750). The experiment in a line: Inhibition of recombinant human MKK1 (2 to 393 residues) expressed in Escherichia coli assessed as remaining activity at 10 uM using MBP as substrate incubated for 30 mins in presence of [gamma-33P]ATP by filter binding method relative to control. In outline:
as §2

Each structure is given as a SMILES string.

Sequence of Ephrin type-B receptor 3 (Homo sapiens) (P54753 whole entry, the tested form may be a part): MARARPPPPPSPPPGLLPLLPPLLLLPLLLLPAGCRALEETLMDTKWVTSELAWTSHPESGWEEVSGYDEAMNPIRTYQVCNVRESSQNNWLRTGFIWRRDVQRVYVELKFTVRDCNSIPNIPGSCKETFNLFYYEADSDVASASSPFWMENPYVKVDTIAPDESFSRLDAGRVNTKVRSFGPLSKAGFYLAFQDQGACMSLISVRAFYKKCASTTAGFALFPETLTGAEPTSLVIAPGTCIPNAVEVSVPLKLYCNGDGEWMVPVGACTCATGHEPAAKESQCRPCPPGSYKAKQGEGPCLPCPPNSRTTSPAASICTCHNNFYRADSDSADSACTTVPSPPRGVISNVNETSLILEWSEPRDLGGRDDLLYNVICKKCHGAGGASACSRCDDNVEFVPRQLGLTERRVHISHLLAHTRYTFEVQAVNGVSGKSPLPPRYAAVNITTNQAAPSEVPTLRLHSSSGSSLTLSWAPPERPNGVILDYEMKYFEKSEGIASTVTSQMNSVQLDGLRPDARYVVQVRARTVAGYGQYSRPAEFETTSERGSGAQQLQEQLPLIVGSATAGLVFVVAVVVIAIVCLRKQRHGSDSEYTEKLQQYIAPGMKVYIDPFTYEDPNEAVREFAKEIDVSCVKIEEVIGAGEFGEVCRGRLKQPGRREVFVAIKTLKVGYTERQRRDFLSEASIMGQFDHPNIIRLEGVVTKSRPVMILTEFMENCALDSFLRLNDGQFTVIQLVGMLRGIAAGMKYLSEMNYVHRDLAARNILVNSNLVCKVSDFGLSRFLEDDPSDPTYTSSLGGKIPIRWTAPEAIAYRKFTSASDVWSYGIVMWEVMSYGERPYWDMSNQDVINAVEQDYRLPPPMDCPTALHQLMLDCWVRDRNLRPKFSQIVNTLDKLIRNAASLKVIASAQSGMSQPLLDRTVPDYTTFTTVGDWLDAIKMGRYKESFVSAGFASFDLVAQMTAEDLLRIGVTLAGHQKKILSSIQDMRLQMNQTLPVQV
Sequence of Casein kinase II subunit alpha (Homo sapiens) (P68400 whole entry, looked up, the tested form may be a part): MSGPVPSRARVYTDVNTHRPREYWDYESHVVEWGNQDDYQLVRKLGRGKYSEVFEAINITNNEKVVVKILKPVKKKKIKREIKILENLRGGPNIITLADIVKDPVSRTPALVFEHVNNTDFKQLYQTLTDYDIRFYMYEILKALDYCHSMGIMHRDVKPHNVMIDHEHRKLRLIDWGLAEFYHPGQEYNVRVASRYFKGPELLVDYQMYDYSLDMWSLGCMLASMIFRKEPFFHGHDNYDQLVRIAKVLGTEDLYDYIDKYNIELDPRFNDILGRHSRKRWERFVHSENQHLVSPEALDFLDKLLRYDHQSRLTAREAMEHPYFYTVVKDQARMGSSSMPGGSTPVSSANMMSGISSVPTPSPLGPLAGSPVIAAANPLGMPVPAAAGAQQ
Sequence of Tyrosine-protein kinase BTK (Homo sapiens) (Q06187 whole entry, the tested form may be a part): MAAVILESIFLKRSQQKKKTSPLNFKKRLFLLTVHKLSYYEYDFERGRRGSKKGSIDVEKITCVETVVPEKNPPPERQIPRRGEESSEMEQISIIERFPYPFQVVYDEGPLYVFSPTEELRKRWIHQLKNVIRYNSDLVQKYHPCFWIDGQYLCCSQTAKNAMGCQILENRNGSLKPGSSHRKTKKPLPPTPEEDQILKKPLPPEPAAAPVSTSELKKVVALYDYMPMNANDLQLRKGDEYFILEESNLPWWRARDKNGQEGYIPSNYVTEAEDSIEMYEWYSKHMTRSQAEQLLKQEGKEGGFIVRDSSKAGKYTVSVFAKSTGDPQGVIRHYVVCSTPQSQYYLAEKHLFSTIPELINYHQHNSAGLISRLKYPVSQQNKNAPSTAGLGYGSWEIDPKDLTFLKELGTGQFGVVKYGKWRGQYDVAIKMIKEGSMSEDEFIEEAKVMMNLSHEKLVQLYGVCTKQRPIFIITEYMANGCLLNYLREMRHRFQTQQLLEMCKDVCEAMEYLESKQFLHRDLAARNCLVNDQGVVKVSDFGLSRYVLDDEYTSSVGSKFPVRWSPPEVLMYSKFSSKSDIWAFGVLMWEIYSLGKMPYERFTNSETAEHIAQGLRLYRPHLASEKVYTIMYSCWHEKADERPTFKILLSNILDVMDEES
Sequence of Dual specificity mitogen-activated protein kinase kinase 1 (Homo sapiens) (Q02750 whole entry, the tested form may be a part): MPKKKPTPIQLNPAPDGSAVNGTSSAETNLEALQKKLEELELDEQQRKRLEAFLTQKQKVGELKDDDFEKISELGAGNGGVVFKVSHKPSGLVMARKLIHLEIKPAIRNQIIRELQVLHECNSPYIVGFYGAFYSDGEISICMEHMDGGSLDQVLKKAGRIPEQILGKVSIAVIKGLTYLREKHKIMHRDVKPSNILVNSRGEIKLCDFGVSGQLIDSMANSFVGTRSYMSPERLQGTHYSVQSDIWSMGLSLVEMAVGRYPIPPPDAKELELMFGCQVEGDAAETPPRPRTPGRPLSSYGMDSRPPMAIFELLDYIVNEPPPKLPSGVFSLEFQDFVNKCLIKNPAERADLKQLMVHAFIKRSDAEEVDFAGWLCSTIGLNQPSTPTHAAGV

Take `COc1ccc(-c2ccc3c(N4CCOCC4)nc(N4C[C@@H](C)O[C@@H](C)C4)nc3n2)cc1CO` [Ku-0063794]: the Activity is 100% in data set [1]; 85% in data set [3]; 85% in data set [4]; 87% in data set [5]; 101% in data set [8]; 81% in data set [9]. For the same compound, the Activity came to 119% in [12]; 104% in [13]; 89% in [14]; 87% in data set [15]; 43% in [16]. Further, the inhibition entry was “Dose-Dependent Effect” at mTORC2 (Homo sapiens) [2]; 90% at mTORC1 (Homo sapiens) [6]; “Dose-Dependent Effect” at mTORC2 (Homo sapiens) [7]; “Dose-Dependent Effect” on mTORC2 (Homo sapiens) [10]; “Dose-Dependent Effect” on mTORC1 (Homo sapiens) [11]. Further, the “growth inhibition (GI)” value in the data set with MEF is reported as “Toxic”.

By inhibition is commonly meant the relative decrease from the control value, in per cent.

The values above are taken from ChEMBL document CHEMBL5678799 (Biochem J, 2009).
